# Paper PMC2975716 (Journal of Lipid Research, 2010)
# Where a chain is given by its changes, count along the chain named. Where two headings read alike, the source gives them in different places. Marks after values point to notes of the source that are not given here.
# What was measured:
# CETP [1] = target: T1, CETP (Homo sapiens, UniProt P11597); format: binding; settings: 25 µM unlabeled compound, […] label
# T1 sequence (P11597 18-493): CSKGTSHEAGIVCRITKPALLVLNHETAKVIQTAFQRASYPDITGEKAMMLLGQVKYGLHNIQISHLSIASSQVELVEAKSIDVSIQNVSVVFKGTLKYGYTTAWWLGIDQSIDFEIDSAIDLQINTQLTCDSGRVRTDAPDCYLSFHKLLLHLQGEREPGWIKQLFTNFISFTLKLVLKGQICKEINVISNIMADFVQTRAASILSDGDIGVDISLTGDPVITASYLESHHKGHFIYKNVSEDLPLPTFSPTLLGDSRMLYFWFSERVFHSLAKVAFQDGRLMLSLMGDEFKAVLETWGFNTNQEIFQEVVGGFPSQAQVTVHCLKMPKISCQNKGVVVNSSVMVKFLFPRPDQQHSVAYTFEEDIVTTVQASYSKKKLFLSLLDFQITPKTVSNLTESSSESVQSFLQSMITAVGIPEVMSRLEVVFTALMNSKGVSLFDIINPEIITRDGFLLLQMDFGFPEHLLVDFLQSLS
# CETP [2] = target: T1, CETP; format: binding; settings: 25 µM unlabeled compound, coincubation
# CETP [3] = target: T1, CETP; experiment: CETP ELISA with different capture antibodies, in vitro addition to human plasma; settings: 0.01-10 µM
# Procedure, shortened: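 Test compound dilution series (0.01–10 µM) made in this plasma, held 3 h at 37°C, then assayed by JHC-1-capture/6/6-HRP and 6/2-capture/6/17-HRP ELISAs. Duplicates per donor (n = 14); mean with SD.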
# [4] = tested on: CETP-induced pre-β-HDL formation; experiment: Quantification of pre-β-HDL by ELISA in incubated human plasma; format: biochemical; settings: endogenous CETP only, 21 h at 37°C
# Procedure, shortened: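 Human plasma with endogenous CETP at 1.25 μg/ml, no rhCETP added, incubated 21 h at 37°C with or without test compound (0.1, 1, 3, 10 µM). Pre-β-HDL quantified by a pre-β1-selective ELISA. Dose effects assessed by ANCOVA with nested factor.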
# C13S CETP = target: T2, C13S CETP (Homo sapiens, UniProt P11597, C30S); experiment: Transfer of CE from HDL to LDL, scintillation proximity assay, C13S mutant; format: biochemical
# T2 sequence (P11597 18-493 C30S): T1 sequence (P11597 18-493) with C13S
# PLTP [5] = target: T3, PLTP (Homo sapiens, UniProt P55058); experiment: PLTP activity; format: biochemical; settings: concentrations up to 30 µM; data not shown
# [6] = cited from earlier work
# CETP [7] = target: T1, CETP; experiment: CETP ELISA on plasma of healthy subjects after single oral 600 mg dalcetrapib; format: in vivo; settings: 22 healthy volunteers
# CETP [8] = target: T1, CETP; experiment: Transfer of CE from HDL to LDL, scintillation proximity assay; format: biochemical
# Golden Syrian hamsters = experiment: In vivo macrophage-to-feces RCT study; design: species or system Golden Syrian hamster; settings: dalcetrapib 100 mg/kg BID, torcetrapib 30 mg/kg QD, anacetrapib 30 mg/kg QD; for [3H]HDL / [3H]plasma: Day 3 after labeled macrophage injection; for [3H]HDL / [3H]plasma / Fecal [3H]total sterols / Fecal total radioactivity: mean ± SD; for Change in liver radioactivity compared with vehicle: day 10, data not shown; for Fecal [3H]total sterols: sum of [3H]neutral sterols and [3H]bile acids; for Fecal [3H]total sterols / Fecal total radioactivity: day 0-10; for Fecal total radioactivity: whole fecal homogenates
# [9] = format: in vivo, human; settings: healthy volunteers, single oral dose 600 mg dalcetrapib
# JHC-1 = experiment: Binding to antibody JHC-1
# CETP [10] = target: T1, CETP; experiment: SPR; format: binding; settings: 5 µM, 60 s, before and after dalcetrapib-thiol injections
# PLTP [11] = target: T3, PLTP; settings: concentrations up to 30 µM; cited from earlier work
# [12] = human plasma of seven donors, 3 h at 37°C
# [13] = read-out: IC50 for transfer of CE from HDL to LDL by C13S CETP mutant, mean ± SEM, CETP 0.5 µg/ml, 3 h at 37°C
# [14] = read-out: IC50 for transfer of CE from HDL to LDL by rhCETP, mean ± SEM, CETP 0.5 µg/ml, 3 h at 37°C
# T3 sequence (P55058 18-493, species assumed): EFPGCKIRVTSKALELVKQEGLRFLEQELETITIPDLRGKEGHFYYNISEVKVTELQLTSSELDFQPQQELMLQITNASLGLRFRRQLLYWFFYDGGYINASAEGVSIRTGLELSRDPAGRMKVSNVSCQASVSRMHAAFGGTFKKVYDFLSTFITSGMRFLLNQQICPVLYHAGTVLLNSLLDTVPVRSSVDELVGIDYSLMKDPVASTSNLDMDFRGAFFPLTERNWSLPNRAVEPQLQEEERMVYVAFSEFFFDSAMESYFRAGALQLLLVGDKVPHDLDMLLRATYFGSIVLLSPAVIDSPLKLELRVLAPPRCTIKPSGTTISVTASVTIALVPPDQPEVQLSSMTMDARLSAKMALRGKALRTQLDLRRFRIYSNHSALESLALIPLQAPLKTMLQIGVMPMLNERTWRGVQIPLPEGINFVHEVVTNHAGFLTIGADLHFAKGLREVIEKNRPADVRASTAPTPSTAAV
Structure (SMILES),Effect on binding of [14C]torcetrapib to immobilized rhCETP (CETP [2]),"Change in CETP epitope detection, ELISA with capture antibody 6/2 (CETP [3]; [12])",IC50 (C13S CETP; [13]) [nM],IC50 (CETP [8]; [14]) [nM],Decrease in amount of [14C]torcetrapib bound to immobilized rhCETP (CETP [2]) [%],Displacement of [14C]dalcetrapib-thiol bound to rhCETP (CETP [1]; with 5 mM TCEP),[3H]HDL (Golden Syrian hamsters),[3H]plasma (Golden Syrian hamsters) [kBq/ml],Change in liver radioactivity compared with vehicle (Golden Syrian hamsters) [%],Fecal [3H]total sterols (Golden Syrian hamsters),Fecal total radioactivity (Golden Syrian hamsters),also measured
CCC(CC)CC1(C(=O)Nc2ccccc2SSc2ccccc2NC(=O)C2(CC(CC)CC)CCCCC2)CCCCC1 [dalcetrapib-disulfide],unaffected,–,> 100000,35.2 ± 2.8,–,–,–,–,–,–,–,–
COc1cc(F)c(C(C)C)cc1-c1ccc(C(F)(F)F)cc1CN1C(=O)O[C@H](c2cc(C(F)(F)F)cc(C(F)(F)F)c2)[C@@H]1C [anacetrapib],–,–,–,–,60,neither torcetrapib nor anacetrapib affected,0.34 ± 0.07^c kBq/ml,0.79 ± 0.11,−9.2,9.7 ± 0.9 % of injected,13.2 ± 1.5 % of injected,Raise of plasma HDL-C in humans [6]: up to 130%

# Now from value to compound, other results behind:
Effect on binding of [14C]torcetrapib to immobilized rhCETP (CETP [2]),"Change in CETP epitope detection, ELISA with capture antibody 6/2 (CETP [3]; [12])",IC50 (C13S CETP; [13]) [nM],IC50 (CETP [8]; [14]) [nM],Decrease in amount of [14C]torcetrapib bound to immobilized rhCETP (CETP [2]) [%],Structure (SMILES),Displacement of [14C]dalcetrapib-thiol bound to rhCETP (CETP [1]; with 5 mM TCEP),[3H]HDL (Golden Syrian hamsters),[3H]plasma (Golden Syrian hamsters) [kBq/ml],Change in liver radioactivity compared with vehicle (Golden Syrian hamsters) [%],Fecal [3H]total sterols (Golden Syrian hamsters),Fecal total radioactivity (Golden Syrian hamsters),also measured
unaffected,no change in epitope detection,–,–,–,CCC(CC)CC1(C(=O)Nc2ccccc2SC(=O)C(C)C)CCCCC1 [dalcetrapib],displaced,0.28 ± 0.04^c kBq/ml,0.74 ± 0.05,−42.2,12.5 ± 0.5^b % of injected,17.5 ± 0.5^c % of injected,"Concentration at which maximum decrease in JHC-1 epitope detection is reached (CETP [3]; human plasma in vitro): 0.5 µM; Concentration from which CETP detection by JHC-1 is decreased (CETP [3]; human plasma in vitro): ≥ 0.1 µM; Increase in pre-β-HDL ([4]; 1 µM, NS): 4%; Increase in pre-β-HDL ([4]; 3 µM, P < 0.05): 13%; Increase in pre-β-HDL ([4]; 10 µM, P < 0.01): 16%; IC50 (C13S CETP): > 100000 nM; Effect on PLTP activity (PLTP [5]): neither inhibit nor increase PLTP activity; Raise of HDL-C in humans ([6]; dose of 600 mg): up to 36%; Change in CETP detection with 6/2 as capture antibody (CETP [7]): no change was detected; Decrease in CETP detection by the JHC-1-based ELISA (CETP [7]; P < 0.001): 30%; IC50 (CETP [8]): 205 ± 96.3 nM"
only marginally decreased,–,> 100000,23.7 ± 1.9,–,CCC(CC)CC1(C(=O)Nc2ccccc2S)CCCCC1 [dalcetrapib-thiol],did occur when TCEP was present,–,–,–,–,–,"Displacement of [14C]dalcetrapib-thiol bound to rhCETP (CETP [1]; absence of TCEP, data not shown): not observed; Maximum plasma dalcetrapib-thiol level [9]: 628.7 ng/mL; Time of maximum plasma dalcetrapib-thiol level [9]: 4 h; t1/2 ([9]; mean ± SD): 25.5 ± 3.9 h; Binding to JHC-1 (JHC-1): did not bind"
–,no change in epitope detection,–,–,82,CCOC(=O)N1c2ccc(C(F)(F)F)cc2[C@@H](N(Cc2cc(C(F)(F)F)cc(C(F)(F)F)c2)C(=O)OC)C[C@H]1CC [torcetrapib],neither torcetrapib nor anacetrapib affected,0.32 ± 0.07^c kBq/ml,0.77 ± 0.11,−28.1,11.5 ± 0.5^b % of injected,16.5 ± 0.5^c % of injected,"Change in CETP epitope detection, ELISA with capture antibody JHC-1 (CETP [3]; [12]): did not change epitope detection; Binding to rhCETP following saturation of the dalcetrapib binding site (SPR) (CETP [10]): remained unchanged; Fecal sterol excretion in clinical studies [6]: not associated with an increase in fecal sterol excretion; Effect on PLTP activity (PLTP [11]): neither inhibit nor increase PLTP activity"
